{
  "source": "ChEMBL document CHEMBL5724801",
  "about": "“EUbOPEN Chemogenomics Library - Multiplex” (2024)",
  "test_system": "Fibroblast",
  "assay": "Multiplex assay against human fibroblast",
  "assay_type": "toxicity, cell-based",
  "outline": "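Cells stained live at seeding with Hoechst33342, BioTracker Green Microtubule Cytoskeleton Dye, MitoTracker Red and Annexin V Alexa Fluor 680 were imaged on a CQ1 microscope at 37°C and 5% CO2 after compound addition. Their classification by CellPathfinder machine-learning gating ran from Hoechst high-intensity objects versus normal cells, to healthy, pyknosed or fragmented nuclei among normal cells, to mitotic or apoptotic among pyknosed cells. Tubulin, mitochondrial-mass and membrane-permeability phenotypes are per cents of healthy-nucleus cells.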",
  "key": {"[1]": {"settings": "12 h, 1 µM, compound concentration 1 uM"}, "[2]": {"settings": "12 h, 10 µM, compound concentration 10 uM"}, "[3]": {"settings": "24 h, 1 µM, compound concentration 1 uM"}, "[4]": {"settings": "24 h, 10 µM, compound concentration 10 uM"}, "[5]": {"settings": "48 h, 1 µM, compound concentration 1 uM"}, "[6]": {"settings": "48 h, 10 µM, compound concentration 10 uM"}},
  "note": "Several values for one entry are separate records, joined by “and”; a condition that tells them apart may be missing. Equal entries are not always repeated.",
  "data": [
    {"smiles": "CSCC[C@H](NC=O)C(=O)N[C@@H](CC(C)C)C(=O)N[C@@H](Cc1ccccc1)C(=O)O", "values": [
      {"measurement": "Population Fragmented Nuclei (%)", "setting": "[1]", "result": "18% and 29%"},
      {"measurement": "Population Healthy Nuclei (%)", "setting": "[1]", "result": "69% and 51%"},
      {"measurement": "Population Mitochondria Different-Phenotype (%)", "setting": "[1]", "result": "3% and 4%"},
      {"measurement": "Population Tubulin-Different-Phenotype (%)", "setting": "[1]", "result": "26% and 39%"},
      {"measurement": "Total Cell Count", "setting": "[1]", "result": "182 and 175"},
      {"measurement": "Population Fragmented Nuclei (%)", "setting": "[2]", "result": 27, "unit": "%"},
      {"measurement": "Population Healthy Nuclei (%)", "setting": "[2]", "result": 39, "unit": "%"},
      {"measurement": "Population Hoechst High Intensity Objects (%)", "setting": "[2]", "result": 38, "unit": "%"},
      {"measurement": "Population Membrane Permeable-Phenotype (%)", "setting": "[2]", "result": 9, "unit": "%"},
      {"measurement": "Population Mitochondria Different-Phenotype (%)", "setting": "[2]", "result": "5% and 3%"},
      {"measurement": "Population Normal (%)", "setting": "[2]", "result": 61, "unit": "%"},
      {"measurement": "Population Tubulin-Different-Phenotype (%)", "setting": "[2]", "result": "24% and 35%"},
      {"measurement": "Total Cell Count", "setting": "[2]", "result": "112 and 315"},
      {"measurement": "Population Fragmented Nuclei (%)", "setting": "[3]", "result": 35, "unit": "%"},
      {"measurement": "Population Healthy Nuclei (%)", "setting": "[3]", "result": "73% and 46%"},
      {"measurement": "Population Hoechst High Intensity Objects (%)", "setting": "[3]", "result": 7, "unit": "%"},
      {"measurement": "Population Mitochondria Different-Phenotype (%)", "setting": "[3]", "result": "4% and 9%"},
      {"measurement": "Population Normal (%)", "setting": "[3]", "result": 92, "unit": "%"},
      {"measurement": "Population Tubulin-Different-Phenotype (%)", "setting": "[3]", "result": "18% and 43%"},
      {"measurement": "Total Cell Count", "setting": "[3]", "result": "173 and 179"},
      {"measurement": "Population Fragmented Nuclei (%)", "setting": "[4]", "result": 19, "unit": "%"},
      {"measurement": "Population Healthy Nuclei (%)", "setting": "[4]", "result": 38, "unit": "%"},
      {"measurement": "Population Hoechst High Intensity Objects (%)", "setting": "[4]", "result": 32, "unit": "%"},
      {"measurement": "Population Membrane Permeable-Phenotype (%)", "setting": "[4]", "result": 3, "unit": "%"},
      {"measurement": "Population Mitochondria Different-Phenotype (%)", "setting": "[4]", "result": "7% and 10%"},
      {"measurement": "Population Normal (%)", "setting": "[4]", "result": 67, "unit": "%"},
      {"measurement": "Population Tubulin-Different-Phenotype (%)", "setting": "[4]", "result": "25% and 47%"},
      {"measurement": "Total Cell Count", "setting": "[4]", "result": "107 and 230"},
      {"measurement": "Population Fragmented Nuclei (%)", "setting": "[5]", "result": "16% and 36%"},
      {"measurement": "Population Healthy Nuclei (%)", "setting": "[5]", "result": "69% and 47%"},
      {"measurement": "Population Mitochondria Different-Phenotype (%)", "setting": "[5]", "result": "1% and 8%"},
      {"measurement": "Population Tubulin-Different-Phenotype (%)", "setting": "[5]", "result": "21% and 54%"},
      {"measurement": "Total Cell Count", "setting": "[5]", "result": "184 and 174"},
      {"measurement": "Population Fragmented Nuclei (%)", "setting": "[6]", "result": 18, "unit": "%"},
      {"measurement": "Population Healthy Nuclei (%)", "setting": "[6]", "result": 44, "unit": "%"},
      {"measurement": "Population Hoechst High Intensity Objects (%)", "setting": "[6]", "result": 29, "unit": "%"},
      {"measurement": "Population Membrane Permeable-Phenotype (%)", "setting": "[6]", "result": 4, "unit": "%"},
      {"measurement": "Population Mitochondria Different-Phenotype (%)", "setting": "[6]", "result": "4% and 1%"},
      {"measurement": "Population Normal (%)", "setting": "[6]", "result": 70, "unit": "%"},
      {"measurement": "Population Tubulin-Different-Phenotype (%)", "setting": "[6]", "result": "24% and 47%"},
      {"measurement": "Total Cell Count", "setting": "[6]", "result": "110 and 231"}
    ]},
    {"smiles": "Cc1cc(O)c(-c2ccc([C@@H](C)CN(C)C)cc2)c2c1[nH]c(=O)c1sccc12", "values": [
      {"measurement": "Population Healthy Nuclei (%)", "setting": "[1]", "result": "67% and 56% and 55.08% and 75.51%"},
      {"measurement": "Population Hoechst High Intensity Objects (%)", "setting": "[1]", "result": "7% and 2% and 0%"},
      {"measurement": "Population Membrane Permeable-Phenotype (%)", "setting": "[1]", "result": "1% and 4% and 5.83% and 9.91%"},
      {"measurement": "Population Mitochondria Different-Phenotype (%)", "setting": "[1]", "result": "17% and 12% and 18.45% and 20.72%"},
      {"measurement": "Population Mitotic Cells (%)", "setting": "[1]", "result": "72.41% [middle of 4 runs]"},
      {"measurement": "Population Normal (%)", "setting": "[1]", "result": "92% and 97% and 100%"},
      {"measurement": "Population Pyknosed Nuclei (%)", "setting": "[1]", "result": "20% and 21% and 33.16% and 19.73%"},
      {"measurement": "Population Tubulin-Different-Phenotype (%)", "setting": "[1]", "result": "44% and 52% and 26.21% and 40.54%"},
      {"measurement": "Total Cell Count", "setting": "[1]", "result": "145 and 115 and 187 and 147"},
      {"measurement": "Population Apoptotic (%)", "setting": "[2]", "result": "69% [middle of 4 runs]"},
      {"measurement": "Population Healthy Nuclei (%)", "setting": "[2]", "result": "63% and 55% and 58.38% and 64.17%"},
      {"measurement": "Population Hoechst High Intensity Objects (%)", "setting": "[2]", "result": "6% and 5% and 0%"},
      {"measurement": "Population Membrane Permeable-Phenotype (%)", "setting": "[2]", "result": "8.7% [middle of 4 runs]"},
      {"measurement": "Population Mitochondria Different-Phenotype (%)", "setting": "[2]", "result": "40% [middle of 4 runs]"},
      {"measurement": "Population Mitotic Cells (%)", "setting": "[2]", "result": "30% and 75.86% and 55.84%"},
      {"measurement": "Population Normal (%)", "setting": "[2]", "result": "93% and 94% and 100%"},
      {"measurement": "Population Pyknosed Nuclei (%)", "setting": "[2]", "result": "29.44% [middle of 4 runs]"},
      {"measurement": "Population Tubulin-Different-Phenotype (%)", "setting": "[2]", "result": "90% and 80% and 81.74% and 85.06%"},
      {"measurement": "Total Cell Count", "setting": "[2]", "result": "146 and 137 and 197 and 240"},
      {"measurement": "Population Healthy Nuclei (%)", "setting": "[3]", "result": "66% and 54% and 64.88% and 75%"},
      {"measurement": "Population Hoechst High Intensity Objects (%)", "setting": "[3]", "result": "7% and 9% and 0%"},
      {"measurement": "Population Membrane Permeable-Phenotype (%)", "setting": "[3]", "result": "0% and 1% and 5.5% and 9.26%"},
      {"measurement": "Population Mitochondria Different-Phenotype (%)", "setting": "[3]", "result": "21.1% [middle of 4 runs]"},
      {"measurement": "Population Mitotic Cells (%)", "setting": "[3]", "result": "54% and 47% and 85.37% and 84.62%"},
      {"measurement": "Population Normal (%)", "setting": "[3]", "result": "92% and 90% and 100%"},
      {"measurement": "Population Pyknosed Nuclei (%)", "setting": "[3]", "result": "21% and 16% and 24.4% and 18.06%"},
      {"measurement": "Population Tubulin-Different-Phenotype (%)", "setting": "[3]", "result": "73% and 56% and 47.71% and 50.93%"},
      {"measurement": "Total Cell Count", "setting": "[3]", "result": "119 and 111 and 168 and 144"},
      {"measurement": "Population Apoptotic (%)", "setting": "[4]", "result": "57% [middle of 4 runs]"},
      {"measurement": "Population Healthy Nuclei (%)", "setting": "[4]", "result": "65% and 51% and 52.84% and 54.55%"},
      {"measurement": "Population Hoechst High Intensity Objects (%)", "setting": "[4]", "result": "3% and 8% and 0%"},
      {"measurement": "Population Membrane Permeable-Phenotype (%)", "setting": "[4]", "result": "0% and 3% and 6.45% and 8.77%"},
      {"measurement": "Population Mitochondria Different-Phenotype (%)", "setting": "[4]", "result": "42% and 34% and 53.76% and 42.11%"},
      {"measurement": "Population Mitotic Cells (%)", "setting": "[4]", "result": "43.68% [middle of 4 runs]"},
      {"measurement": "Population Normal (%)", "setting": "[4]", "result": "96% and 91% and 100%"},
      {"measurement": "Population Pyknosed Nuclei (%)", "setting": "[4]", "result": "34.66% [middle of 4 runs]"},
      {"measurement": "Population Tubulin-Different-Phenotype (%)", "setting": "[4]", "result": "87% and 81% and 80.65% and 92.11%"},
      {"measurement": "Total Cell Count", "setting": "[4]", "result": "122 and 124 and 176 and 209"},
      {"measurement": "Population Apoptotic (%)", "setting": "[5]", "result": "57% [middle of 4 runs]"},
      {"measurement": "Population Healthy Nuclei (%)", "setting": "[5]", "result": "55% and 48% and 49.14% and 75.38%"},
      {"measurement": "Population Hoechst High Intensity Objects (%)", "setting": "[5]", "result": "7% and 9% and 0%"},
      {"measurement": "Population Mitochondria Different-Phenotype (%)", "setting": "[5]", "result": "20% [middle of 4 runs]"},
      {"measurement": "Population Mitotic Cells (%)", "setting": "[5]", "result": "52% [middle of 4 runs]"},
      {"measurement": "Population Normal (%)", "setting": "[5]", "result": "92% and 90% and 100%"},
      {"measurement": "Population Pyknosed Nuclei (%)", "setting": "[5]", "result": "24% and 20% and 28.57% and 19.23%"},
      {"measurement": "Population Tubulin-Different-Phenotype (%)", "setting": "[5]", "result": "70% and 62% and 43.02% and 59.18%"},
      {"measurement": "Total Cell Count", "setting": "[5]", "result": "118 and 103 and 175 and 130"},
      {"measurement": "Population Apoptotic (%)", "setting": "[6]", "result": "70% and 71% and 49.33% and 79.12%"},
      {"measurement": "Population Healthy Nuclei (%)", "setting": "[6]", "result": "53% and 43% and 45.16% and 48.13%"},
      {"measurement": "Population Hoechst High Intensity Objects (%)", "setting": "[6]", "result": "10% and 7% and 0%"},
      {"measurement": "Population Membrane Permeable-Phenotype (%)", "setting": "[6]", "result": "0% and 8.33% and 20%"},
      {"measurement": "Population Mitochondria Different-Phenotype (%)", "setting": "[6]", "result": "53% and 30% and 44.05%"},
      {"measurement": "Population Mitotic Cells (%)", "setting": "[6]", "result": "29% [middle of 4 runs]"},
      {"measurement": "Population Normal (%)", "setting": "[6]", "result": "89% and 92% and 100%"},
      {"measurement": "Population Tubulin-Different-Phenotype (%)", "setting": "[6]", "result": "89% and 85% and 58.33% and 77.78%"},
      {"measurement": "Total Cell Count", "setting": "[6]", "result": "117 and 136 and 186 and 187"}
    ]}
  ]
}
